Assays:
[1] = target: T1, D(2) dopamine receptor (Homo sapiens, UniProt P14416); assay: Displacement of [3H] Spiperone from human D2L receptor expressed in CHO cells by competitive radioligand binding assay; assay type: cell-based
[2] = target: T1, D(2) dopamine receptor; assay: Displacement of [3H] Spiperone from human D2S receptor expressed in CHO cells by competitive radioligand binding assay; assay type: cell-based
[3] = target: T2, D(4) dopamine receptor (Homo sapiens, UniProt P21917); assay: Displacement of [3H] Spiperone from human D4.4 receptor expressed in CHO cells by competitive radioligand binding assay; assay type: cell-based
T2 sequence (P21917 whole entry): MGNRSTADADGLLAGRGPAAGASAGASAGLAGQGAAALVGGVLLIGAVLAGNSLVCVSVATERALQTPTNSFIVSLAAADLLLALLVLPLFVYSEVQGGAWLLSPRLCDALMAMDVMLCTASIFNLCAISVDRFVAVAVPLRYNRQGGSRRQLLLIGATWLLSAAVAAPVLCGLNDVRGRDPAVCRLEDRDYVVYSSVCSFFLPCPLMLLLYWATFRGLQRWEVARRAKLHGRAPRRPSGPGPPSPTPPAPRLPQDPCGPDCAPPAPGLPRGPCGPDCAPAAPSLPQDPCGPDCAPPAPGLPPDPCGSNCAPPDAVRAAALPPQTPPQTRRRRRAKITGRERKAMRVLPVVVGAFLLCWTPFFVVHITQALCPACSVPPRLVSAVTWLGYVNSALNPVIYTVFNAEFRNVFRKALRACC

[4] = species on record: Homo sapiens; assay: Selectivity index, ratio of Ki for displacement of [3H] Spiperone from human D3 receptor expressed in CHO cells to Ki for displacement of [3H] Spiperone from human D4.4 receptor expressed in CHO cells; assay type: cell-based
How it was run: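 Competition binding against [3H]spiperone on membranes of CHO cells stably expressing cloned human D2L, D2S, D3 or D4.4 receptors. Ki from monophasic curve fits; mean ± SEM of three to seven experiments, each in triplicate. Selectivity calculated as Ki(D2L, D2S or D3) divided by Ki(D4.4).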

[5] = target: D(1B) dopamine receptor (Homo sapiens, UniProt P21918); assay: Displacement of [3H] SCH23390 from D5 receptor (unknown origin)
[6] = target: T3, Alpha-1A adrenergic receptor (Homo sapiens, UniProt P35348); assay: Displacement of [3H] prazosin from alpha1A adrenergic receptor (unknown origin)
T3 sequence (P35348 whole entry): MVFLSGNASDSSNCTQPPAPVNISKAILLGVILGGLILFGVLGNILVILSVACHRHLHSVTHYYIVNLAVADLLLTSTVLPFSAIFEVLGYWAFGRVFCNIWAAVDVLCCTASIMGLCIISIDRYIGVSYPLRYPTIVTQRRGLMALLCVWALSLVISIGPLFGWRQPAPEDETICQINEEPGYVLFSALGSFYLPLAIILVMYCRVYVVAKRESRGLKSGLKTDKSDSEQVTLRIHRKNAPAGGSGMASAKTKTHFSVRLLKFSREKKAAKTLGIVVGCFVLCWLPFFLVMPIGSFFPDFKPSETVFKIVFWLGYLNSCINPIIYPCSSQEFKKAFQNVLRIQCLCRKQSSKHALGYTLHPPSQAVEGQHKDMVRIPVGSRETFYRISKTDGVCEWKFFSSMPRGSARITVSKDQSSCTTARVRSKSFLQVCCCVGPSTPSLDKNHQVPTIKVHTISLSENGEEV

[7] = target: Beta-2 adrenergic receptor (Homo sapiens, UniProt P07550); assay: Displacement of [3H] CGP12177 from beta2 adrenergic receptor (unknown origin)
[8] = target: Kappa-type opioid receptor (Homo sapiens, UniProt P41145); assay: Displacement of [3H] diprenorphine from kappa opioid receptor (unknown origin)
How it was run: (§1)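 Radioligand competition binding; Ki given as mean ± SD from two individual experiments, each run in triplicate.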

[9] = target: Mu-type opioid receptor (Homo sapiens, UniProt P35372); assay: Displacement of [3H] diprenorphine from mu opioid receptor (unknown origin); how it was run: as §1
[10] = target: T4, Muscarinic acetylcholine receptor M2 (Homo sapiens, UniProt P08172); assay: Displacement of [3H] NMS from muscarinic M2 receptor (unknown origin); how it was run: as §1
T4 sequence (P08172 whole entry): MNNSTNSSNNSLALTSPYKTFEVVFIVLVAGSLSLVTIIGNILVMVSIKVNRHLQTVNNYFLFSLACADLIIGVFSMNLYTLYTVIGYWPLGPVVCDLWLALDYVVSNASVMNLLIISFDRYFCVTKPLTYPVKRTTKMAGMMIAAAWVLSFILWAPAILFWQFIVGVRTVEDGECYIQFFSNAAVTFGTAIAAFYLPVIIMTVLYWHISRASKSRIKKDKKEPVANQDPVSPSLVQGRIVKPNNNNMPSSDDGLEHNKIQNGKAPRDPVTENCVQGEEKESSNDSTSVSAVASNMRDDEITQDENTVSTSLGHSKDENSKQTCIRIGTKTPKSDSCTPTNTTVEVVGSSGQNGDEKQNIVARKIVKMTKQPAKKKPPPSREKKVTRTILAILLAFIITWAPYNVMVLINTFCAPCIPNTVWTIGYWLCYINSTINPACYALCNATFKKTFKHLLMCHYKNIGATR

[11] = target: Muscarinic acetylcholine receptor M3 (Homo sapiens, UniProt P20309); assay: Displacement of [3H] NMS from muscarinic M3 receptor (unknown origin); how it was run: as §1
[12] = target: T5, 5-hydroxytryptamine receptor 1A (Homo sapiens, UniProt P08908); assay: Displacement of [3H] WAY100635 from 5HT1A receptor (unknown origin); how it was run: as §1
T5 sequence (P08908 whole entry): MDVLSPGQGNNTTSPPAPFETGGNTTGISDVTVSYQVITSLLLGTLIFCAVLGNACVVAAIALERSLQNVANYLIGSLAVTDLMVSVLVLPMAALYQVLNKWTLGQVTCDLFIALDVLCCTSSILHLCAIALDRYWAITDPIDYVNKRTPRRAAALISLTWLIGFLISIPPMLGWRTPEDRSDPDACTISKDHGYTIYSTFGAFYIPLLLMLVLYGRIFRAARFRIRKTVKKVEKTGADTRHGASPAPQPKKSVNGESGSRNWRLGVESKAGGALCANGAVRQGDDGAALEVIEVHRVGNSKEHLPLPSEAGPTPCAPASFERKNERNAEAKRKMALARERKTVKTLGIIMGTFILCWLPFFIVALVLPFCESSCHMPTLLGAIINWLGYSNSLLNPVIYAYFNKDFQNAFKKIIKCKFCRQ

[13] = target: 5-hydroxytryptamine receptor 2A (Homo sapiens, UniProt P28223); assay: Displacement of [3H] Ketanserin from 5HT2A receptor (unknown origin)
[14] = species on record: Homo sapiens; assay: Selectivity index, ratio of Ki for displacement of [3H] prazosin from alpha1A adrenergic receptor to Ki for displacement of [3H] Spiperone from human D4.4 receptor expressed in CHO cells; assay type: cell-based
[15] = target: T2, D(4) dopamine receptor; assay type: cell-based, HEK293
[16] = target: T2, D(4) dopamine receptor; assay: Antagonist activity at […] D4 receptor (unknown origin) expressed in HEK293 cells co-expressing beta-arrestin2 assessed as inhibition of quinpirole-induced beta-arrestin2 recruitment preincubated for 30 mins followed by quinpirole addition and further incubated for 6 hrs by Path-Hunter assay; assay type: cell-based

T1 sequence (P14416 whole entry): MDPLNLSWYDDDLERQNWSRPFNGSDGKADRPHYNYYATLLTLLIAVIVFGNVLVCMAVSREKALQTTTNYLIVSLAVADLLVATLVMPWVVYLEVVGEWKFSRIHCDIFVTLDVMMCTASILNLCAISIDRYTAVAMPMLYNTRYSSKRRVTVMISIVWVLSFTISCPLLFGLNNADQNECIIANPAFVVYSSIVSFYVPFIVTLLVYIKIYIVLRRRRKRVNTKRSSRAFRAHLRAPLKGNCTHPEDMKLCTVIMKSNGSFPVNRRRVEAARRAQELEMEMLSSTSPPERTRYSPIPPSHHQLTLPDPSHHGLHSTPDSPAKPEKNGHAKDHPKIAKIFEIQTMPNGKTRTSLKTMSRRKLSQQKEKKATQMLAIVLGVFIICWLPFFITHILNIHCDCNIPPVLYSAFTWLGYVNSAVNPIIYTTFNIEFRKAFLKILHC
Sequence of Mu-type opioid receptor (P35372 whole entry): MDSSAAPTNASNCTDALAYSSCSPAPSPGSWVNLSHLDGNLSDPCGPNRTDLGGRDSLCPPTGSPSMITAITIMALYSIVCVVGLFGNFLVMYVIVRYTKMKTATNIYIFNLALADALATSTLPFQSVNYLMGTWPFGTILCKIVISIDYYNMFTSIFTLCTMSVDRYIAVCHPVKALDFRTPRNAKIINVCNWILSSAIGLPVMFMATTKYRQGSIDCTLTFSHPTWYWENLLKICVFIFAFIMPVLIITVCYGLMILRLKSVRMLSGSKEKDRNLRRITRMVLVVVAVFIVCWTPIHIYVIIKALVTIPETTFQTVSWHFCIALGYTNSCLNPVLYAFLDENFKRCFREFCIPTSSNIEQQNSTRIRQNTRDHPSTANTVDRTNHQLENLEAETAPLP
Sequence of 5-hydroxytryptamine receptor 2A (P28223 whole entry): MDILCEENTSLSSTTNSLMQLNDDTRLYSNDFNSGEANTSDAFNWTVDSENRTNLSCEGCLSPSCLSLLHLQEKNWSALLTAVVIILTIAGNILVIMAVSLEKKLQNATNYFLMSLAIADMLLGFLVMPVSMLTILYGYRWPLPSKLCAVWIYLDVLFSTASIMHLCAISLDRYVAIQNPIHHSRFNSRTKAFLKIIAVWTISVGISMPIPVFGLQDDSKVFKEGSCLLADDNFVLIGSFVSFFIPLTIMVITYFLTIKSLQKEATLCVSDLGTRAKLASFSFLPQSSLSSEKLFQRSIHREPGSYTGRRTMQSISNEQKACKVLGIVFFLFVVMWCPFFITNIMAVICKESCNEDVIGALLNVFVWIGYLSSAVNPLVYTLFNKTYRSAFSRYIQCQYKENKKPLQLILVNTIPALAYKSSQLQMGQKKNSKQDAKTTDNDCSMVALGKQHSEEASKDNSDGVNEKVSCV
Sequence of Muscarinic acetylcholine receptor M3 (P20309 whole entry): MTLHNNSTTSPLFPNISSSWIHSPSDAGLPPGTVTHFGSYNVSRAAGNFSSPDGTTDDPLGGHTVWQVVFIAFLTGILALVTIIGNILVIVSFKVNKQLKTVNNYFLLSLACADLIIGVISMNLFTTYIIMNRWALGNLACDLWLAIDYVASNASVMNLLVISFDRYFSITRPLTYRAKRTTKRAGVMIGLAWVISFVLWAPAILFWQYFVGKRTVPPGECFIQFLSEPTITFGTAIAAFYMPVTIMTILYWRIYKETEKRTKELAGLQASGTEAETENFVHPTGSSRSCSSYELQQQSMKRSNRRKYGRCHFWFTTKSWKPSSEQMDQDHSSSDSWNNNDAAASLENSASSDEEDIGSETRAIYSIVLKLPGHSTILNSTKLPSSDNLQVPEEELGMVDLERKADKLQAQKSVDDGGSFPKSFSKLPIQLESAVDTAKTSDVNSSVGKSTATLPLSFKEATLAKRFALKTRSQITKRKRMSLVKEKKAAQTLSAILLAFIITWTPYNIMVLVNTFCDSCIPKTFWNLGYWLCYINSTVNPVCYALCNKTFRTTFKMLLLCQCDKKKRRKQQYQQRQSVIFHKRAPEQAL
Sequence of Beta-2 adrenergic receptor (P07550 whole entry): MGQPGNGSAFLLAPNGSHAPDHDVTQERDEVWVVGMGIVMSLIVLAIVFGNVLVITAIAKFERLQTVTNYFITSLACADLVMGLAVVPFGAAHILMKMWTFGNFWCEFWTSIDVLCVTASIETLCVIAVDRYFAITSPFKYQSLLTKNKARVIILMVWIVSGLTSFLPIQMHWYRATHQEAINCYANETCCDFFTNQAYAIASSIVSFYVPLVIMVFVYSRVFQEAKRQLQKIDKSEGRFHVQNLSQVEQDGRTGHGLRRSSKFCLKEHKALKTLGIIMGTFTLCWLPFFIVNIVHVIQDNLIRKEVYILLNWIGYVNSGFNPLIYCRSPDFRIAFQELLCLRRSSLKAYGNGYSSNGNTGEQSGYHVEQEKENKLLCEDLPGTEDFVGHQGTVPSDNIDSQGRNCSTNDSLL
Sequence of D(1B) dopamine receptor (P21918 whole entry): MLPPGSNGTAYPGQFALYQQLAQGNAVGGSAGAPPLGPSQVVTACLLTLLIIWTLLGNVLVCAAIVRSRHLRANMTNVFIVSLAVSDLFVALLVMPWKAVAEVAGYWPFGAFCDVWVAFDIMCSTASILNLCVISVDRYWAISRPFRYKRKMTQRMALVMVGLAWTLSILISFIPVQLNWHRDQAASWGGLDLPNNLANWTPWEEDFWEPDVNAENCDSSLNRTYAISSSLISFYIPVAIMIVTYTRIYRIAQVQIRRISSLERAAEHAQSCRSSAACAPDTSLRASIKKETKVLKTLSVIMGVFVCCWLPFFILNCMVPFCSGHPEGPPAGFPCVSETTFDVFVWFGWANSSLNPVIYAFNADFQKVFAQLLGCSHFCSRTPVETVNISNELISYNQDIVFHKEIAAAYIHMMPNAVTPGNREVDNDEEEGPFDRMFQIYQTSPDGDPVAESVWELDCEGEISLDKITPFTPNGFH
Sequence of Kappa-type opioid receptor (P41145 whole entry): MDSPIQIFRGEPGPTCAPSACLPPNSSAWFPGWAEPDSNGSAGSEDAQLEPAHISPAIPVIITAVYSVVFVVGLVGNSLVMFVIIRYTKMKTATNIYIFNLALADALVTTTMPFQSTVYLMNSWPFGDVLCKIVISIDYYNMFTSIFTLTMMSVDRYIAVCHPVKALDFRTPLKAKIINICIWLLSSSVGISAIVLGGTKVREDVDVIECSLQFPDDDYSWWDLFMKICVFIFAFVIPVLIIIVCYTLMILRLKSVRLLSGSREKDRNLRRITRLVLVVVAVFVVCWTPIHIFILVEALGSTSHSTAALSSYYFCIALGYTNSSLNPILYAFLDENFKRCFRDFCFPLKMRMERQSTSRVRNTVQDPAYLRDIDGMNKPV

## COc1ccccc1N1CCN(CCCNC(=O)NN(Cc2ccc(F)cc2)c2ccccc2)CC1
[1]
  Ki: 140 nM
[2]
  Ki: 110 nM
[3]
  Ki: 0.55 nM
[4]
  Ratio Ki: 560
[5]
  Ki: 1000 nM
[6]
  Ki: 1.6 nM
[7]
  Ki: 4500 nM
[8]
  Ki: 4300 nM
[9]
  Ki: 2300 nM
[10]
  Ki: 17000 nM
[11]
  Ki: 37000 nM
[12]
  Ki: 34 nM
[13]
  Ki: 130 nM
[14]
  Ratio Ki: 2.9
[15]
  EC50: 500 nM
[16]
  IC50: 620 nM
